# Residues, ends and D or L forms follow the SMILES beside them.
# Assays:
# Format in all cases: cell-based
# MCF-7 cells [1] = experiment: MTT viability assay, MCF-7; conditions: read-out: IC50 MCF-7, 2 h peptide treatment, 6.25-200 μg mL^–1, n = 3
# In short: (§1)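 Cancer cells were cultured in supplemented RPMI-1640, seeded at 1×10^4 per well, adhered 12 h and synchronized 12 h in incomplete medium. Peptide was applied at 6.25–200 μg mL⁻¹ for 2 h, then MTT was added for 4 h, formazan dissolved in DMSO, and absorbance read at 575 nm; n = 3. Selectivity was taken as the IC₅₀ in MCF-12 cells, foreskin-derived primary fibroblasts or erythrocytes divided by the cancer-cell IC₅₀.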
# MDA-MB-231 cells = experiment: MTT viability assay, MDA-MB-231; conditions: read-out: IC50 MDA-MB-231, 2 h peptide treatment, 6.25-200 μg mL^–1, n = 3
# In short: as §1
# MCF-7 cells [2] = experiment: Wound-healing assay; conditions: substance alone (peptide at IC50), n = 12
IC50 (MCF-7 cells [1]),IC50 (MDA-MB-231 cells),SMILES,"wound area reduced (MCF-7 cells [2]; MCF-7, 24 h after the wound)","wound area reduced (closure) (MCF-7 cells [2]; MCF-7, 48 h after the wound)"
58 µM,67 µM,N=C(N)NCCC[C@H](NC(=O)[C@H](CCCNC(=N)N)NC(=O)[C@H](Cc1c[nH]c2ccccc12)NC(=O)[C@H](CCC(N)=O)NC(=O)[C@H](Cc1c[nH]c2ccccc12)NC(=O)[C@H](CCCNC(=N)N)NC(=O)[C@H](Cc1c[nH]c2ccccc12)NC(=O)[C@H](CCC(N)=O)NC(=O)[C@H](Cc1c[nH]c2ccccc12)NC(=O)[C@H](CCCNC(=N)N)NC(=O)[C@@H](N)CCCNC(=N)N)C(N)=O [RR-1-RR] (H-RRWQWRWQWRR-NH2),–,–
68 µM,73 µM,N=C(N)NCCC[C@H](NC(=O)[C@H](Cc1c[nH]c2ccccc12)NC(=O)[C@H](CCC(N)=O)NC(=O)[C@H](Cc1c[nH]c2ccccc12)NC(=O)[C@H](CCCNC(=N)N)NC(=O)[C@H](Cc1c[nH]c2ccccc12)NC(=O)[C@H](CCC(N)=O)NC(=O)[C@H](Cc1c[nH]c2ccccc12)NC(=O)[C@H](CCCNC(=N)N)NC(=O)[C@@H](N)CCCNC(=N)N)C(N)=O [RR-1-R] (H-RRWQWRWQWR-NH2),–,–
–,–,C[C@]12CC[C@@H]3c4ccc(O)cc4CC[C@H]3[C@@H]1CC[C@@H]2O [estradiol],about 20%,40%

# Reference: PMC9850729 (ACS Omega, 2023)
